This note sets out measurements from publication PMC4344132 (Cell, 2014).

No end group written: not given here.

Usually Kd stands for the concentration at which binding is half-saturated. Read a low Kd as a tighter complex.

In test [1] the test system is histone H3 acetylation in HeLa cells. Kind of test: Histone H3 acetylation level in HeLa cells treated with GCN5/PCAF inhibitor. The conditions noted are these: Figure S5C. It is filed as cell-based.
Test [2] deals with AF9 occupancy on MYC in HeLa cells. Put plainly: AF9 occupancy on MYC in HeLa cells treated with GCN5/PCAF inhibitor. It is filed as cell-based. The conditions noted are these: Figure S5C. Put shortly: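 HeLa cells (endogenous AF9 has no ChIP-grade antibody, so a line stably expressing Flag-AF9 was used) were treated with the GCN5/PCAF inhibitor. Cells were crosslinked with 1% formaldehyde for 10 min, then quenched with 125 mM glycine. Nuclei were sonicated and immunoprecipitated with 2–4 µg antibody overnight at 4°C, collected with Staph A cells, washed and reverse-crosslinked. MYC DNA was quantified by SYBR Green qPCR. Differences were tested by two-way unpaired Student's t-test.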

In test [3] the target is human AF9 YEATS (1–138) (human) (UniProt P42568). Put plainly: ITC. In general terms: Isothermal titration calorimetry measures the heat released or taken up as one component is titrated into another.
Test [4] deals with T1, AF9 YEATS domain (Homo sapiens, UniProt P42568).
T1 sequence (P42568 1-138 limits assumed): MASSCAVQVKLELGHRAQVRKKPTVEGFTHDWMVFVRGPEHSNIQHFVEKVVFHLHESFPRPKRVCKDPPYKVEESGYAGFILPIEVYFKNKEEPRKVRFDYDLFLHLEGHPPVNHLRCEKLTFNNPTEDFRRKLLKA
Put plainly: Isothermal titration calorimetry. Type of test: binding. The conditions noted are these: ITC; different frames of the H3K9ac peptides; Figure 4A.

Turning to `Clc1ccc(-c2csc(NN=C3CCCC3)n2)cc1` [CPTH2], the “histone H3 acetylation levels” value in test [1] is “reduced”. Further, the “AF9 occupancy on MYC” value in test [2] is “reduced”.

In the case of “H3K9ac peptide with H3R8 substituted with alanine”, the fold binding reduction against the H3K9ac peptide in test [3] was 200 fold.

With H3K18ac peptide (ITC), in test [3], the Kd was found to be 11 µM. Still for that read-out and setting: to H3K27ac peptide (ITC) belongs 7 µM. In the case of “H3_7–11K9ac: H3K9ac peptide frame 7–11 (ARK(Ac)ST)”, the “binding (in words)” value in test [4] is listed as “no binding”.
